Experimental data: ChEMBL document CHEMBL5696442, “Discovery of type II inhibitors of TGFβ-activated kinase 1 (TAK1) and mitogen-activated protein kinase kinase kinase kinase 2 (MAP4K2)” (J Med Chem, 2015)
Active and inactive are the calls of the source. No cut-off for these calls is given here.

Experiments:
[1] = target: T1, Mitogen-activated protein kinase 14 (Homo sapiens, UniProt Q16539); assay: Inhibition of p38 alpha in human Huh-7 cell lysate at 1 uM by KiNativ Profiling analysis relative to control; assay type: subcellular
T1 sequence (Q16539 whole entry): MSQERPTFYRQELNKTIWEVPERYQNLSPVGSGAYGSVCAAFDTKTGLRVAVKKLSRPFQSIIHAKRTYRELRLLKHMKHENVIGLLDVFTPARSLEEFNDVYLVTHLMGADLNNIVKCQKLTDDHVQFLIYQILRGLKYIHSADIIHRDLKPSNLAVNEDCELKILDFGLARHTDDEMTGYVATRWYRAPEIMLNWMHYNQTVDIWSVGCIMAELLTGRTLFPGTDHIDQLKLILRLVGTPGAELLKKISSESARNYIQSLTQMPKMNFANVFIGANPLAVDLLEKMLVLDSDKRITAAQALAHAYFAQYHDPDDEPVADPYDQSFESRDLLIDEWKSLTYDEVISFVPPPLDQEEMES

L929 = assay: Inhibition of TNF alpha induced IKKalpha/beta phosphorylation level in mouse L929 cells at 100 nM preincubated for 30 mins followed by TNF alpha stimulation and measured after 5 mins by Western blot analysis; assay type: functional, cell-based
Procedure, shortened: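 Mouse L929 cells were pretreated with compound at 100 nM for 30 min, then stimulated with TNFα for 5 min. Lysates were Western blotted for phospho-IKKα/β, with tubulin as loading control.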

[2] = target: T1, Mitogen-activated protein kinase 14; assay: Inhibition of p38 alpha (unknown origin) by KiNativ Profiling analysis
[3] = target: T2, Tyrosine-protein kinase ABL1 (Homo sapiens, UniProt P00519); assay: Inhibition of ABL ACT labeling site in human Huh-7 cell lysate at 1 uM by KiNativ Profiling analysis relative to control; assay type: subcellular
T2 sequence (P00519 whole entry): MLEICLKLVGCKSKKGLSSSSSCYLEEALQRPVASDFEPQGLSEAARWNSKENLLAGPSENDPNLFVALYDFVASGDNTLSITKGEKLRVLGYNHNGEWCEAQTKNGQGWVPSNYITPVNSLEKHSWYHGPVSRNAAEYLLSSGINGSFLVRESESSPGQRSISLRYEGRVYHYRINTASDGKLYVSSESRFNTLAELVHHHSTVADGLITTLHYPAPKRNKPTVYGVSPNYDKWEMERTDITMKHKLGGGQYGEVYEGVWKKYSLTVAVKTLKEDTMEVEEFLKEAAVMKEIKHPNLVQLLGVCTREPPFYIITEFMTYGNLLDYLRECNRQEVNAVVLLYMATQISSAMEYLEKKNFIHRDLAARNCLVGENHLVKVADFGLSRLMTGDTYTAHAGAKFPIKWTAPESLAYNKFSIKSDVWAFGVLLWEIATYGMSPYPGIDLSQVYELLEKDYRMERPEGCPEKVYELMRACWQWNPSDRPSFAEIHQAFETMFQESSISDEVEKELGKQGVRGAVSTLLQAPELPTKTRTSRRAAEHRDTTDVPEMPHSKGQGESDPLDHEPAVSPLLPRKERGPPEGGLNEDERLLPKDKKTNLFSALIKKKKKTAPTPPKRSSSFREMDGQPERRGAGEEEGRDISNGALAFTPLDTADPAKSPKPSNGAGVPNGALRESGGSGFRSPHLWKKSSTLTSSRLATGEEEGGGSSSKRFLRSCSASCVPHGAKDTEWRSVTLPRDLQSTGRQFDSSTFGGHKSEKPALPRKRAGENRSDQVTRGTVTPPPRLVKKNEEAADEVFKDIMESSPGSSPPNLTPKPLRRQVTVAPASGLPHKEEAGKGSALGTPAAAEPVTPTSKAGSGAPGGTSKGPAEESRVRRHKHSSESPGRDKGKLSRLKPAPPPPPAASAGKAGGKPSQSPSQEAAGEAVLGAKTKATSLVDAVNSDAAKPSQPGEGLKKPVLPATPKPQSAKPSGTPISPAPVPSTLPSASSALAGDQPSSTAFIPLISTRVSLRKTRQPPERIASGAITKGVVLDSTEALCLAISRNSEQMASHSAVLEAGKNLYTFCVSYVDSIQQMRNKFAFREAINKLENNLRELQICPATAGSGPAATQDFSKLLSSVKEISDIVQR

BaF3 [4] = assay: Antiproliferative activity against parental mouse BaF3 cells assessed reduction in cell viability measured after 48 hrs by Celltiter-glo assay; assay type: functional, cell-based; conditions: BaF3, 48 h
[5] = target: T2, Tyrosine-protein kinase ABL1; assay: Inhibition of ABL Lys1 labeling site in human Huh-7 cell lysate at 1 uM by KiNativ Profiling analysis relative to control; assay type: subcellular
BaF3 [6] = assay: Antiproliferative activity against parental mouse BaF3 cells harbouring Bcr/Abl assessed reduction in cell viability measured after 48 hrs by Celltiter-glo assay; assay type: functional, cell-based; conditions: BaF3, 48 h
Procedure, shortened: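 Cells were grown with serial dilutions of compound for 48 h, and viability was read by CellTiter-Glo. IC50 was derived from the dose–response curve. Parental Ba/F3 cells were grown in the presence of interleukin 3. The BCR-ABL line is BCR-ABL-dependent Ba/F3.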

[7] = target: T3, Mitogen-activated protein kinase kinase kinase 20 (Homo sapiens, UniProt Q9NYL2); assay: Inhibition of ZAK (unknown origin) Lys1 labeling site by KiNativ Profiling analysis
Target sequence in this assay (Q9NYL2 whole entry): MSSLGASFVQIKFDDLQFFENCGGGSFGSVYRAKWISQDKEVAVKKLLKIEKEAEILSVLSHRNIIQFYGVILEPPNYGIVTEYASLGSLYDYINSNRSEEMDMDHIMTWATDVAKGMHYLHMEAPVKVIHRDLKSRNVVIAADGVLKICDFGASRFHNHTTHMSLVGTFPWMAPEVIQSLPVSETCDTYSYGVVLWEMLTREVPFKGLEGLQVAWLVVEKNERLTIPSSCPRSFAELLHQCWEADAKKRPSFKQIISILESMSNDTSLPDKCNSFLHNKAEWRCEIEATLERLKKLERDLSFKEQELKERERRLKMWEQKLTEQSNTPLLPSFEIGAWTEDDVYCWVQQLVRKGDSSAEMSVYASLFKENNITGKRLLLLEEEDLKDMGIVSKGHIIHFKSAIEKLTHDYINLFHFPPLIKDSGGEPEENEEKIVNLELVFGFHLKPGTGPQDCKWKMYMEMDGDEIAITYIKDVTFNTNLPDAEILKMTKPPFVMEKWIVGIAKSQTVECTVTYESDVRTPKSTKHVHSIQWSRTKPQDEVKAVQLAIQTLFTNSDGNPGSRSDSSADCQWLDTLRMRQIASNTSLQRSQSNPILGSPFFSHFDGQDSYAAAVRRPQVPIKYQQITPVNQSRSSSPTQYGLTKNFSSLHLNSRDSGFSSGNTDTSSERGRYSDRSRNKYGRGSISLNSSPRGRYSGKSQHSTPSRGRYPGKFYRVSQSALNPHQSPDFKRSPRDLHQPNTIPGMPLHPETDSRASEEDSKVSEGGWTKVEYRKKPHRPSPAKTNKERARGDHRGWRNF

[8] = target: T3, Mitogen-activated protein kinase kinase kinase 20; assay: Inhibition of ZAK Lys1 labeling site in human Huh-7 cell lysate at 1 uM by KiNativ Profiling analysis relative to control; assay type: subcellular
Target sequence in this assay (Q9NYL2 2-800 limits assumed): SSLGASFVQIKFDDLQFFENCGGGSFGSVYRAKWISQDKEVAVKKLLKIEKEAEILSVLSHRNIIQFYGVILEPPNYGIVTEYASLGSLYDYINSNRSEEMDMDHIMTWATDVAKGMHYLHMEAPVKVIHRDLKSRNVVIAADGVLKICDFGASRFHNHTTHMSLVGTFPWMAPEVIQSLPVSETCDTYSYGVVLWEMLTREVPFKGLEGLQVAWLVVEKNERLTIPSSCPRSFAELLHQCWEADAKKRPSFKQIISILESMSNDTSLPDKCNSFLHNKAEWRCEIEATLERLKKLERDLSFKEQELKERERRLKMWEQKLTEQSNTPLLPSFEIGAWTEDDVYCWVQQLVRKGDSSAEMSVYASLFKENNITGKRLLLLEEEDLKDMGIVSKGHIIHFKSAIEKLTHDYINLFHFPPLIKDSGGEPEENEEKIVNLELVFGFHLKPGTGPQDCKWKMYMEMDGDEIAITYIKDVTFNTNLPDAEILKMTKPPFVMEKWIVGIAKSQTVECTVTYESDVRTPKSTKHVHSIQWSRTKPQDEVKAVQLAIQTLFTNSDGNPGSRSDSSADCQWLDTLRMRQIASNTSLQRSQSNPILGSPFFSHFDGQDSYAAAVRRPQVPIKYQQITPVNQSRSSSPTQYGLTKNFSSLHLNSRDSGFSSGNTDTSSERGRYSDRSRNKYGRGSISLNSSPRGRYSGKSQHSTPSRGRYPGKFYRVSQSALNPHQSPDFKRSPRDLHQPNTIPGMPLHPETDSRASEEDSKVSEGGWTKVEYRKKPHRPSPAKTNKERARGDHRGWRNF

[9] = target: T4, Mitogen-activated protein kinase kinase kinase 7 (Homo sapiens, UniProt O43318); assay: Inhibition of TAK1 (unknown origin) Lys2 labeling site by KiNativ Profiling analysis
T4 sequence (O43318 whole entry): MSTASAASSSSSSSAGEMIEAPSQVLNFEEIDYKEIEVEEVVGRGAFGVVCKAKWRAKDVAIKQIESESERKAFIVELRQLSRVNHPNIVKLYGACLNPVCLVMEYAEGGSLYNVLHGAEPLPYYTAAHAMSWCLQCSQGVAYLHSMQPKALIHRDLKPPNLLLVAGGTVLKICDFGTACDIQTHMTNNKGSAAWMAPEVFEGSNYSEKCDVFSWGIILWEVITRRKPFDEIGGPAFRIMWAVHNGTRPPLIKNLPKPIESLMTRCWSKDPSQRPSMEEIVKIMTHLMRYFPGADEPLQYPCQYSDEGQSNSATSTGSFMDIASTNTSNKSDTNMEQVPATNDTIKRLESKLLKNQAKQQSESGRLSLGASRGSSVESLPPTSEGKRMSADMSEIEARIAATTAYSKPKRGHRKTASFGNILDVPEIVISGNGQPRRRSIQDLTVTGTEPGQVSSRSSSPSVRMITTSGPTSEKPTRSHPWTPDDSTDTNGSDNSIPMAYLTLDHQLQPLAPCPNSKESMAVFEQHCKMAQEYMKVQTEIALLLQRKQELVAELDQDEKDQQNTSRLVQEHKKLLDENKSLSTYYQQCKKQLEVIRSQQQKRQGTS

[10] = target: T5, Mitogen-activated protein kinase kinase kinase kinase 2 (Homo sapiens, UniProt Q12851); assay: Inhibition of MAP4K2 (unknown origin) Lys1 labeling site by KiNativ Profiling analysis
T5 sequence (Q12851 whole entry): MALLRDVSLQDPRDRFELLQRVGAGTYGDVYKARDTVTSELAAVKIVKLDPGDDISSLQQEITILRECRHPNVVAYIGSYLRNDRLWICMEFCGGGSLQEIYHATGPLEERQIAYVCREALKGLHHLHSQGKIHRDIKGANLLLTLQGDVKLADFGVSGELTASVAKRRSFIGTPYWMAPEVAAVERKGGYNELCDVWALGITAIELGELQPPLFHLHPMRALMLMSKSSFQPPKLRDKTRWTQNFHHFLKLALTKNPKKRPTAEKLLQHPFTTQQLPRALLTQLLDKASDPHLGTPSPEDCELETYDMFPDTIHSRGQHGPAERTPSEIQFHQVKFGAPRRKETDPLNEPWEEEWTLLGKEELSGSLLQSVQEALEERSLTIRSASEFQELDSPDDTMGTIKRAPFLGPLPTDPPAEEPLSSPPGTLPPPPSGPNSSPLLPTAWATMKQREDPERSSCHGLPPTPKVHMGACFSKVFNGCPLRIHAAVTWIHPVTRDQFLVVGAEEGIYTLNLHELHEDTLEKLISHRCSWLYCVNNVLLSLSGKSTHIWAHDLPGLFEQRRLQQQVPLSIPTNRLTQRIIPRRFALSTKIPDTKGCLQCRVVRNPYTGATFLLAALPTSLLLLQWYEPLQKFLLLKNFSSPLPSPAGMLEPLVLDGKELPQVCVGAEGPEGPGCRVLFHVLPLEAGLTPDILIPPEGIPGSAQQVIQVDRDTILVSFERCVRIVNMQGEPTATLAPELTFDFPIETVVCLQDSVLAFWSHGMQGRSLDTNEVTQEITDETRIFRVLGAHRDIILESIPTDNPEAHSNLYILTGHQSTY

[11] = target: T6, Mitogen-activated protein kinase kinase kinase kinase 2 (Homo sapiens) (UniProt Q12851); assay: Inhibition of MAP4K2 Lys1 labeling site in human A-375 cells at 0.5 uM by KiNativ Profiling analysis relative to control; assay type: cell-based
T6 sequence (whole entry): T5 sequence (Q12851 whole entry)

[12] = target: T7, Mitogen-activated protein kinase kinase kinase 7 (Homo sapiens) (UniProt O43318); assay: Inhibition of TAK1 Lys2 labeling site in human A-375 cells at 0.5 uM by KiNativ Profiling analysis relative to control; assay type: cell-based
T7 sequence (whole entry): T4 sequence (O43318 whole entry)

[13] = target: T8, Tyrosine-protein kinase CSK (Homo sapiens, UniProt P41240); assay: Inhibition of CSK (unknown origin) ACT labeling site by KiNativ Profiling analysis
Target sequence in this assay (P41240 whole entry): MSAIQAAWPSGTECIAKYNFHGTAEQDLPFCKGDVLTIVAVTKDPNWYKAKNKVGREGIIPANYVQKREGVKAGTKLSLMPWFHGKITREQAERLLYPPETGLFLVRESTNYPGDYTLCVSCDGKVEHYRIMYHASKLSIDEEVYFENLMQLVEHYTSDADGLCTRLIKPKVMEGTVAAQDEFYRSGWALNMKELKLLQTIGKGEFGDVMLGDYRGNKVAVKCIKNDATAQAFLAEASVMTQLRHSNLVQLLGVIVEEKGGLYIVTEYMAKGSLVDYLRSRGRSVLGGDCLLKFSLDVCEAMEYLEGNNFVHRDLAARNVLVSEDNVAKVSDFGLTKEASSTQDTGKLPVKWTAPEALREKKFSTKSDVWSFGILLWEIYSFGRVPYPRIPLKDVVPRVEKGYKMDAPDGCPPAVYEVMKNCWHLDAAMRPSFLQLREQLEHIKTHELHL

[14] = target: T8, Tyrosine-protein kinase CSK; assay: Inhibition of CSK ACT labeling site in human Huh-7 cell lysate at 1 uM by KiNativ Profiling analysis relative to control; assay type: subcellular
Target sequence in this assay (P41240 2-450 limits assumed): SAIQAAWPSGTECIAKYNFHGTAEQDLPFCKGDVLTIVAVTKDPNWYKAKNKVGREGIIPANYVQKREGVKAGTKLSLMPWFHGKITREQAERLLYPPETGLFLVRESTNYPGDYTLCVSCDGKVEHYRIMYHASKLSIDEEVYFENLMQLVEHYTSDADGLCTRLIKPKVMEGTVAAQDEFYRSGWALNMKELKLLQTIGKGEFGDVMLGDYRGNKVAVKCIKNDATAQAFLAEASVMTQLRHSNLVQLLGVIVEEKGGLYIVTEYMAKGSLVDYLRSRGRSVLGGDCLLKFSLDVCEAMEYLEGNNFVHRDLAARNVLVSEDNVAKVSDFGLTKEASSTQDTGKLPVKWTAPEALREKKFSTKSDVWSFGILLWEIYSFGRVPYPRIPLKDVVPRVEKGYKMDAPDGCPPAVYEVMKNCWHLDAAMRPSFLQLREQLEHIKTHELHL

| Structure (SMILES) | inhibition [1] | inhibition (L929) | IC50 [2] | inhibition [3] | IC50 (BaF3 [4]) | inhibition [5] | IC50 (BaF3 [6]) | IC50 [7] | inhibition [8] | IC50 [9] | IC50 [10] | inhibition [11] | inhibition [12] | IC50 [13] | inhibition [14] |
| --- | --- | --- | --- | --- | --- | --- | --- | --- | --- | --- | --- | --- | --- | --- | --- |
| CCN1CCN(Cc2ccc(C(=O)Nc3ccc(C)c(Oc4ccnc5[nH]ccc45)c3)cc2C(F)(F)F)CC1 | 88.4% | inactive | 19.5 nM |  |  |  |  |  |  |  |  |  |  |  |  |
| CCN1CCN(c2ccc(NC(=O)c3ccc(C)c(CCc4cnc5[nH]ccc5c4OC)c3)cc2C(F)(F)F)CC1 |  |  |  | 80.7% | 9740 nM | 75.2% | 181 nM |  |  |  |  |  |  |  |  |
| COc1c(CCc2cc(C(=O)Nc3cc(-n4cnc(C)c4)cc(C(F)(F)F)c3)ccc2C)cnc2[nH]ccc12 | 98.8% |  | 5.27 nM | 92.2% | 4920 nM | 80.4% | 10 nM | 98.2 nM | 95.6% |  |  |  |  |  |  |
| Cc1ccc(C(=O)Nc2cc(N3CCN(C)CC3)cc(C(F)(F)F)c2)cc1Oc1ncnc2[nH]ccc12 |  |  |  |  |  |  |  |  |  | 465 nM | 177 nM | 73.6% | 29.3% |  |  |
| CCN1CCN(Cc2ccc(NC(=O)c3ccc(C)c(Oc4ccnc(C(=O)NC)c4)c3)cc2C(F)(F)F)CC1 | 93.1% |  | 69.6 nM |  |  |  |  | 447 nM | 82.7% |  |  |  |  |  |  |
| Cc1cn(-c2cc(NC(=O)c3ccc(C)c(Oc4ccnc5[nH]ccc45)c3)cc(C(F)(F)F)c2)cn1 |  | inactive |  |  |  |  |  |  |  | 4490 nM | 30.1 nM | 72% | -1.5% |  |  |
| C[S+]([O-])c1ccc(-c2nc(-c3ccc(F)cc3)c(-c3ccncc3)[nH]2)cc1 (stereo not given) |  | inactive |  |  |  |  |  |  |  |  |  |  |  |  |  |
| COc1c(/C=C/c2cc(C(=O)Nc3ccc(OC4CCN(C)CC4)c(C(F)(F)F)c3)ccc2C)cnc2[nH]ccc12 | 90.5% |  | 63.6 nM | 94.5% | 7570 nM | > 85% | 10 nM |  |  |  |  |  |  |  |  |
| CCN1CCN(Cc2ccc(NC(=O)c3cccc(CCc4cnc5[nH]ccc5c4OC)c3)cc2C(F)(F)F)CC1 |  |  |  | 66.4% | > 10000 nM | 83% | 387 nM | 301 nM | 78% |  |  |  |  |  |  |
| CCN1CCN(Cc2ccc(C(=O)Nc3cccc(CCc4cnc5[nH]ccc5c4OC)c3)cc2C(F)(F)F)CC1 | 95.9% |  | 555 nM | 90.3% | > 10000 nM | > 80% | 16 nM | 179 nM | 78.4% |  |  |  |  |  |  |
| CCN1CCN(Cc2ccc(NC(=O)c3ccc(C)c(OCc4cnc5[nH]ccc5c4OC)c3)cc2C(F)(F)F)CC1 | 97.3% |  | 659 nM | 96% | 8280 nM | > 80% | 39 nM |  |  | 150 nM | 49.4 nM | 89.4% | 59.6% | 59 nM | 84% |
| CCN1CCN(Cc2ccc(NC(=O)c3ccc(OC)c(Oc4ncnc5[nH]ccc45)c3)cc2C(F)(F)F)CC1 |  |  |  |  |  |  |  |  |  | 292 nM | 296 nM |  |  |  |  |
| CCN1CCN(Cc2ccc(NC(=O)c3ccc(C)c(Oc4ccnc(NC)n4)c3)cc2C(F)(F)F)CC1 | 95.4% |  | 45.8 nM | 74.6% | > 10000 nM |  | 85 nM | 546 nM | 89.6% | 165 nM | 26.5 nM | > 85% | 77.7% |  |  |
| CCN1CCN(Cc2ccc(NC(=O)c3cccc(/C=C/c4cnc5[nH]ccc5c4OC)c3)cc2C(F)(F)F)CC1 |  |  |  | 89.6% | 7100 nM | 82% | 10 nM | 396 nM | 75.3% |  |  |  |  |  |  |
| COc1c(/C=C/c2cc(C(=O)Nc3ccc(CN4CCC(N(C)C)C4)c(C(F)(F)F)c3)ccc2C)cnc2[nH]ccc12 (stereo not given) | 85% |  | 140 nM | 66.6% | 5470 nM | 47.5% | 10 nM |  |  |  |  |  |  | 25 nM | 75.6% |
| CCN1CCN(Cc2ccc(NC(=O)c3cccc(Oc4ccnc5[nH]ccc45)c3)cc2C(F)(F)F)CC1 | 85.8% |  | 35.9 nM | > 96% | 7440 nM |  | 10 nM |  |  | 119 nM | 23.8 nM | > 80% | 75.6% |  |  |
| COc1c(/C=C/c2cc(C(=O)Nc3cccc(C(C)(C)C#N)c3)ccc2C)cnc2[nH]ccc12 |  |  |  | 62.2% | 3300 nM | 71.5% | 10 nM | 103 nM | 95.8% |  |  |  |  | 25.1 nM | 75.7% |
| CCN1CCN(Cc2ccc(NC(=O)c3ccc(C)c(/C=C/c4cnc5[nH]ccc5c4OC)c3)cc2)CC1 |  |  |  | 96.3% | 7710 nM | > 80% | 10 nM |  |  |  |  |  |  |  |  |
| CNC(=O)c1ccc(C)c(-n2c(C)cc(OCc3ccc(F)cc3F)c(Br)c2=O)c1 |  | inactive |  |  |  |  |  |  |  |  |  |  |  |  |  |
